Shown are actives, neighbours in structure and some others; about 4.7% of the full set was active somewhere.
FXN GAA850 act: frataxin GAA850 promoter activation. HEK293 lucGAA850 FXN promoter luciferase reporter, 24 h; percent of 10 µM SAHA response. activation, % at 6 µM. 360,000 compounds, 0.56% hits;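 active means activation above the average of all compounds screened plus 3 SD, cutoff fixed separately per campaign, cut at about 7.5% in these data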;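 further: 0% = DMSO wells and 100% = 10 µM SAHA wells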
MC4R ag barr: agonists of human melanocortin 4 receptor (MC4R) beta-arrestin | 360,000 compounds, 0.98% hits | U2OS MC4R beta-arrestin complementation, luminescence; percent of melanotan II response, DMSO zero | activation, % at 8.9 µM;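 active means activation above a per-plate cutoff, the mean activation of sample wells on that plate plus 3 SD, cut at about 8% in these data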
m5-HT2A agonist: mouse HTR2A agonism via beta-arrestin recruitment; 360,000 compounds, 0.66% hits; activation, % at 7.6 µM; AID 624169; CHO-K1 mHTR2A beta-arrestin complementation, luminescence; percent of 30 µM serotonin response; P35363;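 active means activation above a run cutoff, the mean activation of all tested compounds plus 3 SD, cut at about 14% in these data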;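 further: 0% = plate median of compound wells and 100% = 30 µM serotonin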
MC4R antag cAMP: human MC4R antagonism in cAMP assay. MC4R-expressing cells, MTII-stimulated cAMP, LANCE TR-FRET. inhibition, % at 6.5 µM. 360,000 compounds, 0.48% hits;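 active means inhibition above its plate's cutoff, the mean of tested wells on that plate plus 3 SD, cut at about 29% in these data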;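 further: 0% = Melanotan II alone and 100% = Melanotan II plus saturating MCL0020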
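System: U2OS cells stably expressing human melanocortin 4 receptor (MC4R). Reagent: Melanotan II challenge after compound preincubation. Doses: 6.5 µM. Times: 30-min compound, 1-h challenge, 1-h detection, room temperature. Measured by: TR-FRET with Eu-cAMP and labeled anti-cAMP, 671 nm. Replicates: singlicate.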
AHR activator: human AHR activation; activation, % at 5 µM; AHR-responsive luciferase reporter cells, luminescence; 320,000 compounds, 2.5% hits; AID 2796; in the data active means activation above about 47%;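 further: 0% = vehicle wells and 100% = reference agonist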
MOR ag counter: activates human mu opioid receptor in HTR2A counterscreen | shares compounds with m5-HT2A agonist | U2OS OPRM1 beta-arrestin PathHunter, luminescence; DMSO 0%, DAMGO 9.3 µM 100% | 2,300 compounds, 5.3% hits | activation, % at 9.3 µM;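 active means mean activation above the mean of DMSO-only wells plus 3 SD, cut at about 0.5% in these data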
HTR2A ag conf: mouse HTR2A agonism confirmed | shares compounds with m5-HT2A agonist | CHO-K1 PathHunter beta-arrestin recruitment, luminescence; DMSO 0%, 30 µM serotonin 100% | activation, % at 7.6 µM | 2,300 compounds, 19% hits;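 active means mean activation across triplicates above the hit threshold derived in the original primary screen, cut at about 15% in these data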
Numbers without * were called inactive; / = not tested or not shown.

SMILES | FXN GAA850 act | MC4R ag barr | m5-HT2A agonist | MC4R antag cAMP | AHR activator | MOR ag counter | HTR2A ag conf
CC1CCC2(CC1)NC(=O)N(CC(=O)Nc1cccc(C#N)c1)C2=O (stereo not drawn) | -2 | -1 | -2 | 14 | 1 | / | /
COc1cc(OC)cc(C(=O)Nc2cc(-c3cn4cccnc4n3)ccc2C)c1 | -1 | 0 | 1 | 26 | 13 | / | /
O=C1CC(c2cccc(Cl)c2)C(n2cncn2)C(=O)C1C1NCCc2ccccc21 (stereo not drawn) | 1 | -2 | 16* | -4 | 2 | -1 | -4
O=C1C=C(OCCF)CC(c2ccc(Br)cc2)O1 (stereo not drawn) | / | / | -8 | / | / | / | /
COc1ccc(CC(N)c2csc(NC(=O)Nc3cc(OC)ccc3OC)n2)cc1 (stereo not drawn) | -1 | 0 | 1 | -4 | / | / | /
Cc1ccc(/C(=N\S(=O)(=O)c2ccc(Br)cc2)Nc2ccccc2C)cc1 | 0 | 0 | 15* | 1 | 32 | 0 | 9
CCCCOC(=O)c1ccc(NC(=O)CSC2=Nc3ccccc3C3CC=NN23)cc1 (stereo not drawn) | 3 | 1 | 12 | 10 | 14 | / | /
Cc1cc(C(=O)N/N=C/c2ccc(-c3cccc(Cl)c3Cl)o2)n[nH]1 | 0 | 0 | -4 | -2 | 8 | / | /
Cc1c(N=C/C=C2\N(C)c3ccccc3C2(C)C)c(=O)n(-c2ccccc2)n1C | 0 | 0 | -3 | -5 | 1 | / | /
CC1CCCN(C2(O)C(=O)Nc3ccc([N+](=O)[O-])cc32)C1 (stereo not drawn) | 3 | 0 | 17* | -6 | 0 | -1 | -2
c1ccc(COc2cccc(-c3cc4nc(NCCCn5ccnc5)ccn4n3)c2)cc1 | -2 | 3 | -9 | 6 | / | / | /
O=C(COc1ccccc1)Nc1nc(-c2cccs2)cs1 | 3 | -2 | -2 | -1 | 4 | / | /
Cc1cc(NC(=O)COc2cccc([N+](=O)[O-])c2)no1 | 0 | -1 | 18* | 5 | -2 | 0 | -1
CC(Sc1ccccc1)C(=O)Nc1cccc(N(C)S(C)(=O)=O)c1 (stereo not drawn) | 0 | -1 | 17* | 1 | 3 | -1 | -5
CC(C)(C)c1ccc(C(=O)N/C(N)=N/c2nc3ccccc3o2)cc1 | 1 | 3 | 0 | 22 | 12 | / | /
COCCN(Cc1ccccc1)C(=O)c1cc(-c2ccc(OC)c(OC)c2)nc2ccccc12 | 0 | 0 | 17* | 1 | 29 | -1 | -1
COc1cc(CN2CCN(c3ncccn3)CC2)cc(OC)c1 | 1 | 0 | 21* | 5 | -1 | -1 | 121*
Cc1cccnc1C(NC(=O)C1CCN(Cc2ccc3ccccc3n2)CC1)c1ccc(Cl)cc1 (stereo not drawn) | 0 | 0 | -6 | 10 | / | / | /
O=C(Nc1ccc2[nH]ccc2c1)c1cccs1 | 3 | -1 | 15* | 7 | 0 | 0.9* | 2
Cc1ccc(S(=O)(=O)N2CCN(C(=O)Cc3c(F)cccc3Cl)CC2)cc1 | 1 | -3 | 0 | 6 | 0 | / | /
C[C@H](CO)N1C[C@H](C)[C@@H](CN(C)C(=O)C2CCOCC2)Oc2ncc(Br)cc2C1=O | -1 | -1 | 4 | 5 | / | / | /
O=C(NNC(=O)C12CC3CC(CC(C3)C1)C2)c1cnccn1 | 0 | -2 | -3 | 21 | 3 | / | /
COc1cccc(OC)c1OCCOCCn1cnc2ccccc2c1=O | -1 | -1 | 18* | 4 | 6 | 0 | -3
Cc1ccc(NC(=O)COC(=O)CC2SC(N3CCCC3)=NC2=O)cc1 (stereo not drawn) | 2 | -2 | 8 | -1 | 0 | / | /
CCOC(=O)c1ccc(NC(=O)c2nn(CC)cc2Br)cc1 | 3 | 1 | -2 | -4 | 0 | / | /
CN1C(=O)NC(c2ccc(O)cc2)C2=C1CN(c1ccc(O)cc1)C2=O (stereo not drawn) | 2 | -2 | 20* | 1 | 2 | -1 | -4
COc1cccc(C(=O)NNC(=O)Cc2ccc([N+](=O)[O-])cc2)c1 | 2 | 1 | 7 | -5 | 1 | / | /
O=C(NC(=S)Nc1ccccc1N1CCCCC1)c1ccc(F)cc1Cl | 2 | 2 | 17* | 3 | 6 | -1 | -5
COc1cccc(Cn2cnc(-c3ccccc3OC)c2-c2cccs2)c1 | / | / | 24* | / | / | -1 | -7

High-throughput results from PubChem BioAssay.
